From ChEMBL document CHEMBL1955718, “Discovery of new orally effective analgesic and anti-inflammatory hybrid furoxanyl N-acylhydrazone derivatives” (Bioorg Med Chem, 2012)
pIC50: −log10 of the molar value.

What was measured:
HT-29 [1] = test: Inhibition of TNFalpha-induced NF-kappaB activation expressed in human HT-29 cells coexpressing hrGFP at 100 uM after 24 hrs by propidium iodide staining-based flow cytometric analysis relative to control; type: cell-based
In short: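 HT-29 cells stably expressing NF-κB-driven hrGFP given compound (DMSO <0.5%) for 2 h at the maximum non-cytotoxic concentration, then TNF-α at 3 ng/mL final for 18–24 h. Cells trypsinised and stained with propidium iodide; 5000 events gated on FSC/SSC. The %GFP-positive among PI-excluding live cells is normalised to TNF-α/DMSO control, ± SD.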

[2] = Cytotoxicity against mouse […] cells after 48 hrs by MTT assay; type: cell-based
In short: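 J774 macrophages in DMEM (4 mM L-glutamine, 10% heat-inactivated FBS) were seeded at 1 × 10^5 cells/well and grown for 48 h at 37 °C, 5% CO2. They were then exposed to compounds at 25–400 µM for 48 h. MTT (0.1 mg/mL final) was added for 3 h, formazan was dissolved in DMSO/glycine buffer pH 10.5, and absorbance was read at 560 nm to give an IC50.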

[3] = Cytotoxicity against human HT-29 cells expressing NF-kappaB-hrGFP assessed as highest non-cytotoxic dose for 100% cell survival after 24 hrs by MTT assay; type: cell-based; conditions: read-out: Activity
In short: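 HT-29 cells stably carrying pNF-κB-hrGFP, seeded at 0.5 × 10^6/mL in DMEM with 10% FBS, grown 24 h at 37 °C, 5% CO2. Compounds added in DMSO (<0.5% v/v final) at 12.5–400 µM for 24 h. Viability by MTT reduction (2 h), formazan dissolved in DMSO/glycine buffer, read at 560 nm.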

[4] = biological target: T1, Prostaglandin G/H synthase 2 (Homo sapiens) (UniProt P35354); test: Inhibition of human recombinant COX-2 at 50 uM
T1 sequence (whole entry): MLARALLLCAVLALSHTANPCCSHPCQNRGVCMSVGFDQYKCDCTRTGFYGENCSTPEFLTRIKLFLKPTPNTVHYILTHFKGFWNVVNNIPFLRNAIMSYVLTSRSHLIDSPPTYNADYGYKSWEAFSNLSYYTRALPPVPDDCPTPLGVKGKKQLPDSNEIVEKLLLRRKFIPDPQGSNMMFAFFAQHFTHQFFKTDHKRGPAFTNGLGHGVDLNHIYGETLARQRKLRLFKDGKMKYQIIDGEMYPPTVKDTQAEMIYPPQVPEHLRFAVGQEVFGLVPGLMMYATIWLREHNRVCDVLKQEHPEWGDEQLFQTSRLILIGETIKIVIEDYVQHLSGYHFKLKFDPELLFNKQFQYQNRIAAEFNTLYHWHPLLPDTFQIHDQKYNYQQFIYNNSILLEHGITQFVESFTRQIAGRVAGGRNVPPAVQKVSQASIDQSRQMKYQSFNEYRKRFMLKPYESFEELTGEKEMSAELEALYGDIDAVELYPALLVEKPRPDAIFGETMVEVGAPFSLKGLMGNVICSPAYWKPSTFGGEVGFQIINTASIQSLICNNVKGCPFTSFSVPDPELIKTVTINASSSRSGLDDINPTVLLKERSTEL
In short: (§1)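 Isolated ovine COX-1 and human recombinant COX-2 tested by ELISA-based inhibitor screening kit with compound at 10 and 50 µM. Positive control indomethacin at 0.1 µM (COX-1) or 6 µM (COX-2). Mean of duplicates; Student t-test.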

Rattus norvegicus = test: Antiinflammatory activity in albino rat assessed as inhibition of carrageenan-induced paw edema at 100 umol/kg, po administered 1 hr before carrageenan challenge measured after 3 hrs by plethysmometric analysis relative to control; type: functional
In short: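 Albino rats of both sexes (150–200 g) were dosed orally as a suspension in 1% Tween 80 in saline, with vehicle controls. After 1 h, 0.1 mL 1% carrageenan or saline was injected subplantar. Paw volume was read by glass plethysmometer at 3 h. Edema = carrageenan-paw minus saline-paw volume; % inhibition vs vehicle; Student t-test.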

HT-29 [5] = test: Pro-inflammatory activity in NFkappaB-GFP transfected human HT-29 cells at 25 to 400 uM after 24 hrs by propidium iodide staining-based flow cytometric analysis; type: ADME, cell-based; conditions: ht-29, 24 h
In short: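 Reporter HT-29-NF-κB-hrGFP cells given compound alone, without TNF-α, for 18–24 h at 37 °C after the same 2 h pre-incubation. GFP-positive live (propidium iodide-excluding) cells counted by flow cytometry; IL-8 in supernatant measured by bead-based flow cytometry.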

[6] = biological target: T2, Prostaglandin G/H synthase 1 (Ovis aries) (UniProt P05979); test: Inhibition of ovine COX-1 at 50 uM; in short: as §1
T2 sequence (whole entry): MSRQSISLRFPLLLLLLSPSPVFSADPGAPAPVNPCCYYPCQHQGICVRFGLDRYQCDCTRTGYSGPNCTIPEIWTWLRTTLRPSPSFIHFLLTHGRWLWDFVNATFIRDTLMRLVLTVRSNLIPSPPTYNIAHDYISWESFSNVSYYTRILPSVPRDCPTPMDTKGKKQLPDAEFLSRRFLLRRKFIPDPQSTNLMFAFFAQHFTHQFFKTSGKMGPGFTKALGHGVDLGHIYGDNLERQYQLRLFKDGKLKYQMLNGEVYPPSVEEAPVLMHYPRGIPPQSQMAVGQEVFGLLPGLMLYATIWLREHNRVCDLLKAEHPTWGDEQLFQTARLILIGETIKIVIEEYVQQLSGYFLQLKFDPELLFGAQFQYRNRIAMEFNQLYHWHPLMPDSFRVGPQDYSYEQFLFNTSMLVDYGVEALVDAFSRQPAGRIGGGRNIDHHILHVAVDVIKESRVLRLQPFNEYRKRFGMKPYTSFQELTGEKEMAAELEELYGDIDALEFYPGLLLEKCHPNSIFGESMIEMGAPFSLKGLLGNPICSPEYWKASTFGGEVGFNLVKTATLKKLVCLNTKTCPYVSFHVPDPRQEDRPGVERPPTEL

[7] = biological target: T2, Prostaglandin G/H synthase 1 (Ovis aries); test: Inhibition of ovine COX-1 at 10 uM; in short: as §1
Glycine max = test: Inhibition of soybean lipoxygenase using arachidonic acid as substrate at 50 uM
In short: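 Soybean 15-lipoxygenase kit assay, arachidonic acid substrate, H2O2 as lipoxygenating agent in 0.1 M Tris-HCl pH 7.4. Single-point screen at 50 µM. IC50 found by varying concentration over 10–100 µM. Quercetin at 4 µM as positive control; duplicate means; Student t-test.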

[8] = biological target: T1, Prostaglandin G/H synthase 2 (Homo sapiens); test: Inhibition of human recombinant COX-2 at 10 uM; in short: as §1
[9] = Induction of NO release in 0.1 M Tris-HCl and 0.1 mM DTPA at pH 8.3 measured for 20 mins in presence of cysteine; type: physicochemical; conditions: buffer, pH 8.3, 20 min
In short: (§2)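 Electrochemical NO detection with an ISO-NOP sensor. Compounds in DMSO added to 0.1 M Tris-HCl, 0.1 mM DTPA at pH 7.4 or 8.3. Cysteine (300 or 100 µM) added and NO recorded for 20 min at 25 or 37 °C; compound:Cys ratio 1:1 at 25 °C, with 3:1 and 37 °C runs also made.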

[10] = Induction of NO release in 0.1 M Tris-HCl and 0.1 mM DTPA at pH 7.4 measured for 20 mins in presence of cysteine; type: physicochemical; conditions: buffer, pH 7.4, 20 min; in short: as §2

SMILES	NF-kappaB activity (% of TNF-alpha control) (HT-29 [1]) [%]	pIC50 [2]	MNTC at 24 h [3] [µM]	inhibition [4] [%]	inhibition in vivo at 100 µmol/kg (Rattus norvegicus) [%]	Activity (HT-29 [5])	inhibition [6] [%]	inhibition [7] [%]	inhibition (Glycine max) [%]	inhibition [8] [%]	Activity [9] [nM/min]	Activity [10] [nM/min]
Cc1c(C(=O)N/N=C/c2ccc(N(C)C)cc2)no[n+]1[O-]	150	3.89	100	22	19	Non-toxic	25.3	22.5	0	17.8		
Cc1[nH]cnc1C(=O)N/N=C/c1ccc2no[n+]([O-])c2c1		4.42	50	6.4	31	Non-toxic	22.3	25.9	0	19.6	0	0
O=C(N/N=C/c1c(-c2ccccc2)no[n+]1[O-])c1ccc2c(c1)OCO2	12	3.72	100	11.9	0	Non-toxic	28.5	27	0	13.1	0.39	0
